Compound activity (PubChem BioAssay)
TAAR1 agonist – human TAAR1 agonists, primary screen, Fluo-8 calcium fluorescence, CHO RD-HGA16 cells | vehicle wells 0%, saturating PEA agonist 100% | activation, % at 3 µM | 360,000 compounds, 0.99% hits;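 active = activation above the mean activation of all test compounds in the run plus 3 SD, cut at about 38% in these data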
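Test system: RD-HGA16 (CHO) cells co-expressing Gα16 and hTAAR1; dosing: one-point dosing at 3 µM (nominal); timing: 17-24 h seeding, 75 min 37 °C dye, 30 min RT; signal: kinetic Fluo-8 calcium fluorescence; read-out basis: % activation relative to PEA EC100 response; controls: DMSO and PEA EC100; replicates: n 1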
OX1R antag-1 – antagonists of human orexin 1 receptor (OX1R); Orexin/Hypocretin receptor type 1 (Homo sapiens), O43613; OX1R-expressing cells, FRET antagonist read-out; inhibition, % at 6.6 µM; 330,000 compounds, 1.8% hits; AID 485270, 2010; in the data active = inhibition mostly above about 38%, no sharp cut-off; inactive = mostly below about 40%;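 also: 0% = agonist challenge alone and 100% = reference antagonist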
Target sequence (O43613 whole entry, looked up): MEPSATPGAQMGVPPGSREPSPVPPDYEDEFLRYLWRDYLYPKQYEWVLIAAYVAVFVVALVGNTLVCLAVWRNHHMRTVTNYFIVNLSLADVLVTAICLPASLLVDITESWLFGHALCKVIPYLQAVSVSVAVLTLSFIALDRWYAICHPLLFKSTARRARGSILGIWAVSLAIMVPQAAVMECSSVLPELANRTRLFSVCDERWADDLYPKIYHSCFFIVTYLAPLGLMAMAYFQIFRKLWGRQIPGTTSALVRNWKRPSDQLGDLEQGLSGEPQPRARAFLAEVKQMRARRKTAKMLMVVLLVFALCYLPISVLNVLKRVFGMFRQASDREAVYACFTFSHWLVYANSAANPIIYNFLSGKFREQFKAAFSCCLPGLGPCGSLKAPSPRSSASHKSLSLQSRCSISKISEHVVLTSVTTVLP
TAAR1 antagonist – human TAAR1 antagonists, primary screen, Fluo-8 calcium fluorescence, CHO RD-HGA16 cells; antagonist; Trace amine-associated receptor 1 (Homo sapiens), Q96RJ0; AID 624466, 2012; inhibition, % at 3 µM; 360,000 compounds, 1.5% hits;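 active = inhibition above a per-plate cutoff, the mean inhibition of test compounds on that plate plus 3 SD, cut at about 49% in these data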;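 also: 0% = DMSO plus EC80 beta-PEA response and 100% = DMSO alone without agonist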
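Assay system: RD-HGA16 CHO cells with stable hTAAR1 and Gα16 / Reagent: EC80 β-phenethylamine stimulus / Doses: 3 µM, single point / Timing: dye loading 75 min at 37 °C, then 30 min room temperature / Measured by: Fluo-8 intracellular calcium dye fluorescence, real-time kinetic reads / Controls: vehicle wells and EC80 agonist wells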
GPR7 antag – GPR7 receptor antagonists, primary screen, cell-based, fluorescence, single concentration; GPR7-expressing cells, fluorescence antagonist assay; inhibition, % at 4.4 µM; Neuropeptides B/W receptor type 1 (Homo sapiens), P48145; 290,000 compounds, 1.1% hits; in the data active = inhibition above about 16%, passing the limit was not always enough;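 also: cells stimulated with the agonist NPW; 0% = agonist with vehicle and 100% = vehicle without agonist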
CHO parental Ca – ATP-evoked calcium signal inhibitors, parental CHO, primary screen, counter-screen for OX1R antagonist project, cell-based, fluorescence, Fluo-8 calcium dye; AID 463079, 2010; parental CHO-K1, ATP-induced calcium, Fluo-8 fluorescence; 330,000 compounds, 0.63% hits; inhibition, % at 5.6 µM;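 active = inhibition above that plate's mean sample inhibition plus 3 SD, cut at about 26% in these data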;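 also: 0% = ATP-challenged DMSO wells and 100% = DMSO wells without ATP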
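material = parental CHO cells | also added = ATP as calcium-mobilizing challenge | dosing = single point at 5.6 µM | detection = intracellular calcium via Fluo-8 no-wash fluorescent dye | read-out = % inhibition | benchmarks = low control ATP plus DMSO, high control DMSO only | repeats = one well per compound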
OX1R antag-2 – OX1R (HCRTR1) antagonists, primary screen, fluorescence, CHO/OX1R cells, Fluo-8 calcium, orexin A. Orexin/Hypocretin receptor type 1 (Homo sapiens), O43613. Fluo-8 calcium fluorescence. inhibition, % at 5 µM. 330,000 compounds, 0.43% hits;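 active = inhibition above its plate's threshold, mean inhibition of all tested compounds on the plate plus 3 SD, cut at about 37% in these data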;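 also: 0% = orexin A challenge wells and 100% = SB-334867-A antagonist wells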
nonsel antag count – nonselective antagonists in TAAR1 counter-screen cells, counter-screen for hTAAR1 antagonist project, cell-based, fluorescence, calcium | counterscreen cell line, antagonist mode | shares compounds with TAAR1 antagonist | AID 651780, 2012 | inhibition, % at 3 µM | 2,400 compounds, 77% hits; in the data active = inhibition above about 22%;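 also: CHO-Ga16 host cells stimulated with ATP at an EC80 level; 0% = agonist EC80 plus vehicle and 100% = vehicle without agonist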
TAAR1 ant conf – human TAAR1 antagonists, retest of hits, confirmation, cell-based, fluorescence. shares compounds with TAAR1 antagonist. TAAR1-expressing cells, fluorescence antagonist read-out. inhibition, % at 3 µM. 2,400 compounds, 40% hits. AID 651785, 2012; in the data active = inhibition above about 49%;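 also: CHO-Ga16 host cells challenged with agonist PEA near its EC80; 0% = agonist at EC80 plus vehicle and 100% = vehicle with no agonist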
Ga16 nonsel ag – calcium activation in Ga16-expressing cells, counter-screen for TAAR1 antagonist project, cell-based, fluorescence. shares compounds with TAAR1 antagonist. agonist counterscreen. activation, % at 3 µM. 2,400 compounds, 18% hits; in the data active = activation above about 12%;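 also: 0% = vehicle wells and 100% = saturating stimulus response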
TAAR1 ag count – TAAR1 activation by candidate antagonists – cell-based, fluorescence, counter-screen for TAAR1 antagonist project. hTAAR1 cell line, agonist mode. 2,400 compounds, 2% hits. activation, % at 3 µM. shares compounds with TAAR1 antagonist; in the data active = activation above about 37%;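 also: CHO cells stably expressing TAAR1 with calcium dye readout; 0% = DMSO vehicle and 100% = full agonist response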
The depositor's hits bear a star; . = not tested or not shown. A selection: hits, their analogues and other compounds. The true share with any hit is near 4.6%.

SMILES	TAAR1 agonist	OX1R antag-1	TAAR1 antagonist	GPR7 antag	CHO parental Ca	OX1R antag-2	nonsel antag count	TAAR1 ant conf	Ga16 nonsel ag	TAAR1 ag count
C(=N\Nc1nc(Nc2ccccc2)nc(Nc2ccccc2)n1)/c1cccnc1	9	30	57*	-1	-17	-22	25*	46	5	1
O=C(NCc1cccs1)C1CCC(CNS(=O)(=O)c2ccc(Br)s2)CC1 (stereo not drawn)	26	19	57*	-15	-8	-9	17	53*	7	39*
COCCNC(=O)C1CCCN(C(=O)COc2ccc(Cl)cc2Cl)CC1 (stereo not drawn)	1	.	-7	.	.	.	.	.	.	.
CCCC(=O)N1CCN(c2ccc(NC(=O)c3cccs3)cc2Cl)CC1	4	9	8	-12	-15	-33	.	.	.	.
CN(C)S(=O)(=O)c1ccc(Cl)c(NC(=O)COC(=O)CNS(=O)(=O)c2c(F)cccc2F)c1	2	.	5	.	.	.	.	.	.	.
O=C(C(=O)N1CCC(CNS(=O)(=O)c2ccc3ccccc3c2)CC1)c1cc2ccccc2o1	2	.	-8	.	.	.	.	.	.	.
COc1cc(C)c(C(=O)Oc2cc(C)c(C(=O)O)c(O)c2C)c(O)c1C	-3	10	80*	.	-4	-12	48*	53*	0	-3
O=S1(=O)N[C@@H](Cc2ccccc2)COc2cccc(N3CCN(Cc4ccccc4F)CC3)c21	10	.	71*	.	.	.	35*	50*	10	11
COc1ccc(C#Cc2cnc3c(c2)C(=O)N([C@@H](C)CO)C[C@@H](C)[C@@H](CN(C)CC2CCOCC2)O3)cc1	0	.	-20	.	.	.	.	.	.	.
O=C(NCc1ccc(F)cc1)N1[C@H]2CC[C@@H]1C=C(c1ccc(F)cc1OCc1ccccc1)C2	1	.	15	.	.	.	.	.	.	.
COc1ccccc1C(=O)Nc1sc2c(c1C#N)CCC2	.	19	.	17	-9	19	.	.	.	.
CC(C)(C)NC(=O)NC(=O)COC(=O)Cc1coc2ccc3ccccc3c12	7	11	52*	-11	-23	-28	24*	28	4	2
Cc1c([N+](=O)[O-])cc(C(=O)Nc2ccc(Cc3ccncc3)cc2)cc1[N+](=O)[O-]	14	12	88*	-2	-13	-1	31*	91*	11	16
COc1cc(/C=N/NC(=O)c2cccc(C(=O)N/N=C/c3ccc(O)c(OC)c3)n2)ccc1O	-1	.	-7	-15	.	.	.	.	.	.
Cc1ccc(C)c(OCC(=O)OCc2csc(CC(=O)Nc3ccccc3C)n2)c1	-1	.	0	.	.	.	.	.	.	.
COc1ccccc1CNC(=O)C(Cc1c[nH]c2ccccc12)NC(=O)OCc1ccccc1 (stereo not drawn)	14	32	63*	-12	4	1	20	46	6	6
CC1Nc2ncnc(N3CCN(c4ccccc4)CC3)c2N(Cc2ccc(Cl)cc2)C1=O (stereo not drawn)	26	13	53*	.	-9	-21	22*	38	7	8
Cc1cn([C@H](C(=O)NCCCCCCCCCCC(=O)N2CCN(C(=O)OC(C)(C)C)CC2)[C@@H](C)O)nn1	21	16	63*	.	-30	-29	24*	34	11	9
O=C(c1ccc(S(=O)(=O)Cc2ccccc2Cl)c([N+](=O)[O-])c1)N1CCN(c2ccccn2)CC1	17	55	69*	8	-25	-12	38*	53*	15*	14
CCOC(=O)C1=CCN(S(=O)(=O)c2ccc(C)cc2)C1c1ccc(Cl)cc1 (stereo not drawn)	-1	.	8	.	.	.	.	.	.	.
COc1ccc(Oc2c(Cl)cnn(-c3ccc(F)cc3)c2=O)cc1	1	40	13	29	-23	-6	.	.	.	.
Cc1cc(C)nc(Nc2nc(C(N)Cc3ccccc3)cs2)n1 (stereo not drawn)	9	.	-2	.	.	.	.	.	.	.
CCOC(=O)c1c(NC(=O)COC(=O)c2ccc(Cl)nc2)sc(C)c1C	-1	.	-4	.	.	.	.	.	.	.
O=C(N/N=C/c1cccc(NC(=O)c2ccc(Cl)cc2)c1)c1cccc(O)c1	4	8	73*	-6	-17	-22	26*	38	6	5
COc1ccccc1NC(=O)c1ccc(NC(=O)COC(=O)C2(C)CC2(Cl)Cl)cc1 (stereo not drawn)	13	26	63*	-11	-8	-15	29*	61*	11	8
SMILES	TAAR1 agonist	OX1R antag-1	TAAR1 antagonist	GPR7 antag	CHO parental Ca	OX1R antag-2	nonsel antag count	TAAR1 ant conf	Ga16 nonsel ag	TAAR1 ag count
N#CC1(NC(=O)CSc2nnc(Nc3ccccc3F)s2)CCCC1	10	3	-5	.	-22	1	.	.	.	.
CCOc1cc(NC(=S)NC)c(OCC)cc1NC(=O)c1cccs1	11	13	54*	0	-18	-27	4	6	0	1
COC(=O)C[C@@H]1C[C@H]2c3cc(NC(=O)Nc4ccccc4F)ccc3O[C@H]2[C@@H](CO)O1	0	.	8	.	.	.	.	.	.	.
O=C(COC(=O)c1c2c(nc3ccccc13)CCCC2)c1cccs1	6	53	53*	-4	-21	-26	26*	36	2	1
CCOC(=O)C1C(=O)C=C(c2ccccc2)CC1c1ccccc1 (stereo not drawn)	4	.	59*	.	.	.	30*	40	3	1
COc1cc(-c2cc3nc4ccccc4n3c(N)c2C#N)cc(OC)c1OC	17	28	90*	-25	-5	-17	34*	53*	8	6
CC1Nc2ncnc(N3CCN(c4ccccc4)CC3)c2N(Cc2ccccc2)C1=O (stereo not drawn)	24	1	50*	.	-22	-15	22*	35	7	13
